In series [1] the target is Cathepsin S (Homo sapiens, UniProt P25774). As to the kind of experiment: Inhibition of recombinant human cathepsin S.
For series [2], the target named is T1, Cathepsin K (Homo sapiens, UniProt P43235).
T1 sequence (P43235 whole entry): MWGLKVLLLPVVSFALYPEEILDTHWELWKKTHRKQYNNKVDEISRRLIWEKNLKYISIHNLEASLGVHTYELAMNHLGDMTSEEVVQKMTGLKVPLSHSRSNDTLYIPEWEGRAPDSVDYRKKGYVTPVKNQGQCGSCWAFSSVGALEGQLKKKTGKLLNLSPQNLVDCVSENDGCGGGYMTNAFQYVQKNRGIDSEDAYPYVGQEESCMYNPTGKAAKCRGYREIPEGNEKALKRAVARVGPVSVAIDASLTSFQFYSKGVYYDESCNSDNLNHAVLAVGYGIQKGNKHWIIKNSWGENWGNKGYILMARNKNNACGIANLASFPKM
Description: Inhibition of recombinant human cathepsin K.

Series [3] concerns the target Procathepsin L (Homo sapiens, UniProt P07711). Description: Inhibition of recombinant human cathepsin L.
Series [4] in a line: Oral bioavailability in rat. The series is classed as ADME, organism-based. Particulars: in vivo. The method in brief:
(§1)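 Cassette dosing of six compounds to conscious, fed, permanently cannulated rats. IV bolus of 1 mg kg^-1 in N-methyl-2-pyrrolidone/PEG200 (30:70, v/v). Oral dose of 3 mg kg^-1, dissolved or suspended with sonication in 1% tartaric acid plus 1% carboxymethyl cellulose in water. Same animals received both routes, with a 48 h washout between them. Femoral arterial blood sampled over 24 h. Plasma extracted by acetonitrile precipitation and parent drug quantified by HPLC/MS.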

Series [5] relates to Rattus norvegicus. As to the kind of experiment: Cmax in rat at 3 mg/kg, po normalized to 1 mg/kg. Particulars: in vivo. The series is classed as ADME, organism-based. Also on record: dose 3 mg/kg, route oral. In short, it runs like this:
as §1

Series [6] can be described thus: Volume of distribution in rat. The format is ADME, organism-based. To be noted: in vivo, read-out: Vss. The method in brief: as §1
The nature of series [7]: Terminal half life in rat. The format is ADME, organism-based. To be noted: in vivo. The method in brief:
as §1

The nature of series [8]: Clearance in rat. Particulars: in vivo. The format is ADME, organism-based. The method in brief: as §1

For orientation: IC50 means the midpoint of a concentration-inhibition curve. By bioavailability is commonly meant dose-corrected exposure relative to a reference, in per cent. A word on the Cmax: it is the maximum level reached in the sampled fluid or tissue. By half-life is commonly meant how long it takes for the measured level to halve. Low readings indicate rapid decline, high ones slow decline. What is called clearance is the rate of elimination divided by the concentration. Read a low clearance as a low capacity for elimination.

Chain of Cathepsin S (P25774 whole entry): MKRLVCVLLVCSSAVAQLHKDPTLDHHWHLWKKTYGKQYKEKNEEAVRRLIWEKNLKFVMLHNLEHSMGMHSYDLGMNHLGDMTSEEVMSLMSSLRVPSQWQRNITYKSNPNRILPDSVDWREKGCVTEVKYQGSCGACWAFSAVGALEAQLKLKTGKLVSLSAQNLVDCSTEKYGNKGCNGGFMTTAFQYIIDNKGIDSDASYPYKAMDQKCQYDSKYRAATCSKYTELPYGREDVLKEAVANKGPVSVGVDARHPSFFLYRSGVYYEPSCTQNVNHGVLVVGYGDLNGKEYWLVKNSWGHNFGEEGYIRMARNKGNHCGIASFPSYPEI
Chain of Procathepsin L (P07711 whole entry): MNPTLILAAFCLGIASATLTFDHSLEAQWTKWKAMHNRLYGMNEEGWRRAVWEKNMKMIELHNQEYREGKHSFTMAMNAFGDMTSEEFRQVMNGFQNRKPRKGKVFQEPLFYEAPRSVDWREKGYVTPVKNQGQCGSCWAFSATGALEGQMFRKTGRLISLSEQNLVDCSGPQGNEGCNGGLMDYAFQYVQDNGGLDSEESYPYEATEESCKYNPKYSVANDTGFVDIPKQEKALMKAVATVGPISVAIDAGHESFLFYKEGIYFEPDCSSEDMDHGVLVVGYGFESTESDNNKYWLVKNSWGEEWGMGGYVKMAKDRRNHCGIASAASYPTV

As to `CC(C)C[C@H](NC(=O)c1cc2ccccc2[nH]1)C(=O)N[C@H](C#N)COCc1ccccc1`, the concentration for half-maximal inhibition (IC50) was 29 nM in series [1], less than 1 nM in series [2] and 154 nM in series [3].
In the case of `Cc1nccn1CC(=O)N[C@@H](CC(C)C)C(=O)N[C@H](C#N)COCc1ccccc1`, the IC50 is 240 nM in series [1] and 660 nM in series [3].
As to `Cc1cccc(C[C@@H](C#N)NC(=O)[C@H](CC(C)C)NC(=O)OCc2ccccc2)c1`, the IC50 is 2300 nM in series [1], 120 nM in series [2] and 7700 nM in series [3].
The corresponding values for `CC(C)C[C@H](NC(=O)C(C)(C)Nc1ccc(Cl)cc1)C(=O)N[C@H](C#N)COCc1ccccc1` are 41 nM, 430 nM and 190 nM.
Consider `CC(C)C[C@H](NC(=O)c1cc2ccccc2n1C)C(=O)N[C@H](C#N)COCc1ccccc1`, for which the IC50 in series [1] is 47 nM; in series [2], less than 1 nM; in series [3] it was 83 nM. The compound also returned a bioavailability in series [4] of 30.1%. The compound also came in with a Cmax in series [5] of 51.1 nM. Besides, the Vd in series [6] turned out to be 7.7 L/kg. This compound also showed a half-life in series [7] of 1.4 h. The compound also had a clearance in series [8] of 82 mL/min/kg.
For `Cc1nc[nH]c1CC(=O)N[C@@H](CC(C)C)C(=O)N[C@H](C#N)COCc1ccccc1`, the results for the half-inhibitory concentration (IC50) in series [1], in series [2] and in series [3] were 130 nM, 24 nM and 110 nM, respectively. For the same compound, the bioavailability in series [4] came to 4.6%. The compound also returned a Cmax in series [5] of 11.3 nM. In series [6], the Vd amounted to 4.3 L/kg. In series [7], this compound showed a half-life of 0.2 h. The same compound yielded a clearance in series [8] of 396 mL/min/kg.
Consider `CC(C)C[C@H](NC(=O)CN1CCN(c2ccncc2)CC1)C(=O)N[C@H](C#N)COCc1ccccc1`, for which the half-maximal inhibitory concentration (IC50) in series [1] came out at 180 nM; in series [2] it was 9 nM; in series [3], 330 nM. This compound also displayed a bioavailability in series [4] of 3.5%. This compound also displayed a Cmax in series [5] of 2.5 nM. Besides, the Vd in series [6] turned out to be 18 L/kg. In series [7], this compound showed a half-life of 1 h. For the same compound, the clearance in series [8] is 320 mL/min/kg.
Take `CC(C)C[C@H](NC(=O)OCc1ccccc1)C(=O)N[C@H](C#N)COCc1ccccc1`: the IC50 came to 969 nM in series [1], 9 nM in series [2] and 1700 nM in series [3]. In series [4], this compound gave a bioavailability of 26.4%. For the same compound, the Cmax in series [5] stood at 44.3 nM. Moreover, in series [6], the Vd was 4.6 L/kg. The half-life in series [7] is 2.2 h. Besides, the clearance in series [8] is 45 mL/min/kg.
Turning to `CC(C)C[C@H](NC(=O)OCc1ccccc1)C(=O)N[C@H](C#N)Cc1ccc(OCc2ccccc2)cc1`, the figures for the IC50 in series [1], in series [2] and in series [3] were more than 10000 nM, more than 1000 nM and more than 10000 nM, respectively.
As for `Cc1ccc(C[C@@H](C#N)NC(=O)[C@H](CC(C)C)NC(=O)OCc2ccccc2)cc1`, the IC50 in series [1] was more than 10000 nM; in series [2], 48 nM; in series [3] it was 9900 nM.
Turning to `CC(C)C[C@H](NC(=O)OCc1ccccc1)C(=O)N[C@H](C#N)COC(C)(C)C`, the IC50 in series [1] was determined as 900 nM; in series [2] it was 240 nM; in series [3], 2800 nM.
Regarding `COc1ccc(C[C@@H](C#N)NC(=O)[C@H](CC(C)C)NC(=O)OCc2ccccc2)cc1`, the IC50 in series [1] was determined as 700 nM; in series [2], 63 nM; in series [3], 1100 nM.
Regarding `CC(C)C[C@H](NC(=O)OCc1ccccc1)C(=O)N[C@H](C#N)Cc1ccc(OC(C)(C)C)cc1`, the IC50 in series [1] is more than 10000 nM; in series [2] it was 398 nM; in series [3] it was 1400 nM.
Take `CC(C)C[C@H](NC(=O)OCc1ccccc1)C(=O)N[C@H](C#N)Cc1ccc(C(F)(F)F)cc1`: the results for the IC50 in series [1], in series [2] and in series [3] were more than 10000 nM, 43 nM and 8000 nM, respectively.
On to `CC(C)C[C@H](NC(=O)C(C)(C)Oc1ccc(Cl)cc1)C(=O)N[C@H](C#N)COCc1ccccc1`, for which the IC50 in series [1] is 52 nM; in series [2], less than 1 nM; in series [3] it was less than 30 nM. Also, the bioavailability in series [4] worked out at 10.1%. In addition, in series [5], the Cmax worked out at 3.5 nM. The Vd in series [6] amounted to 13.6 L/kg. Besides, the half-life in series [7] was 3.1 h. In series [8], the clearance turned out to be 141 mL/min/kg.
As for `CC(C)C[C@H](NC(=O)CN1CCC(c2ccccc2)CC1)C(=O)N[C@H](C#N)COCc1ccccc1`, the half-maximal inhibitory concentration (IC50) in series [1] worked out at 140 nM; in series [2], 83 nM; in series [3], 1200 nM.

These data come from ChEMBL document CHEMBL1147644, “Dipeptide nitrile inhibitors of cathepsin K” (Bioorg Med Chem Lett, 2006).
